We go through eight compounds from ChEMBL document CHEMBL4359848, “Merging memantine and ferulic acid to probe connections between NMDA receptors, oxidative stress and amyloid-β peptide in Alzheimer's disease” (Eur J Med Chem, 2019).

In data set [1] the target is Glutamate NMDA receptor; GRIN1/GRIN2A (Homo sapiens, UniProt Q05586+Q12879). The data set is described as follows: Antagonist activity at GluN1a/GluN2A (unknown origin) expressed in Xenopus laevis oocytes at -60 mV holding potential by voltage clamp method. Type of data set: cell-based. The method, boiled down: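 Rat-free detail absent; GluN1-1a/GluN2A cRNA (1:1 by weight) injected into defolliculated oocytes, kept 3–4 days at 18 °C in modified Barth's media. Two-electrode voltage clamp at -60 mV, perfusion with 96 mM NaCl, 2 mM KCl, 1.8 mM CaCl2, 10 mM HEPES pH 7.5. Currents evoked by 100 μM NMDA + 10 μM glycine; compound 0.01–100 μM added at steady state until new plateau; % control fit to Hill equation for IC50; ≥5 oocytes.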

The subject of data set [2] is SH-SY5Y. The data set is described as follows: Cytoprotective activity in human SH-SY5Y cells assessed as increase in HO1 mRNA expression level at 10 uM incubated for 6 hrs by RT-PCR analysis relative to control. Type of data set: functional. In a few lines: (§1)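 SH-SY5Y cells in EMEM/F-12 (1:1) with 10% heat-inactivated FBS, 37 °C, 5% CO2, exposed 6 h to 10 μM compound, final DMSO <0.1%. Total RNA extracted and Nrf2 and HO-1 mRNA quantified by real-time RT-PCR with GAPDH as endogenous reference. Mean ± SEM, experiments repeated at least three times.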

The test system of data set [3] is SH-SY5Y. The data set is described as follows: Cytotoxicity against human SH-SY5Y cells assessed as reduction in cell viability up to 20 uM incubated for 24 hrs by MTT assay. Type of data set: cell-based. In a few lines:
(§2)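 SH-SY5Y cells plated at 2.5×10^4 per well and exposed 24 h to 1–50 μM. MTT at 1 mg/mL in complete medium for 4 h, then SDS solubilisation for 24 h and absorbance read. Viability given as % of untreated control. Dunnett's test, n = 3.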
For orientation: Formazan colour is commonly taken as a measure of viable cells.

Data set [4] has as its system SH-SY5Y. The data set is described as follows: Neuroprotective activity in human SH-SY5Y cells assessed as reduction in H2O2-induced intracellular ROS formation at 10 uM preincubated for 24 hrs followed H2O2 addition and measured after 10 to 90 mins by DCFH-DA staining based assay. Type of data set: functional, cell-based. In a few lines:
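SH-SY5Y cells pretreated 24 h with 10 μM compound, then loaded with 25 μM DCFH-DA for 45 min and challenged with 300 μM H2O2. Fluorescence (485/530 nm) followed from 10 to 90 min. Compared against H2O2 alone by Dunnett's test.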

Data set [5] concerns SH-SY5Y. The data set is described as follows: Neuroprotective activity in human SH-SY5Y cells assessed as reduction in H2O2-induced intracellular ROS formation at 10 uM and measured for 30 to 300 mins by DCFH-DA staining based assay. The format is functional, cell-based. In a few lines:
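SH-SY5Y cells loaded with 25 μM DCFH-DA for 45 min, then given 10 μM compound together with 300 μM H2O2. Fluorescence read at ex 485/em 530 nm over 30–300 min. Compared against H2O2 alone by Dunnett's test.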

The subject of data set [6] is SH-SY5Y. The data set is described as follows: Cytoprotective activity in human SH-SY5Y cells assessed as increase in Nrf2 mRNA expression level at 10 uM incubated for 6 hrs by RT-PCR analysis. The format is functional, cell-based. The method, boiled down:
as §1

The species entered for another data set is Homo sapiens. The data set is described as follows: Activation of alpha secretase in human H4 cells harboring swedish mutant form of APP assessed as increase in sAPPalpha protein level at 10 uM incubated for 24 hrs by Western blot analysis. A general note: Immunoblotting shows a protein as a band on a membrane.
Data set [7] has as its system SH-SY5Y. The data set is described as follows: Cytotoxicity against human SH-SY5Y cells assessed as reduction in cell viability up to 50 uM incubated for 24 hrs by MTT assay. The format is cell-based. The method, boiled down:
as §2

Data set [8] relates to H4. The data set is described as follows: Effect on total intracellular APP in human H4 cells harboring swedish mutant form of APP assessed as change in full length APP protein level at 10 uM incubated for 24 hrs by Western blot analysis. Type of data set: cell-based. To be noted: h4, 24 h. The method, boiled down:
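H4 cells bearing Swedish APP, kept in DMEM/10% FBS under hygromycin B and blasticidin S selection, treated 24 h with 10 μM. Lysates analysed by Western blot for full-length APP. Densitometry normalized to α-tubulin. One-way ANOVA with post-hoc test.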

The subject of data set [9] is SH-SY5Y. The data set is described as follows: Cytoprotective activity in human SH-SY5Y cells assessed as increase in HO1 protein level incubated for 24 hrs by Western blot analysis. The format is functional, cell-based. In a few lines:
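SH-SY5Y cells treated 24 h at 10 or 20 μM. Cells washed in ice-cold PBS, lysed in Tris/NaCl/EDTA/Triton buffer, equal protein run on reducing SDS-PAGE, blotted to PVDF. Probed with anti-HO-1 (1:1000), β-tubulin as loading control, ECL detection. Densitometry expressed as % of control ± SEM.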

For data set [10], the system named is SH-SY5Y. The data set is described as follows: Cytoprotective activity in human SH-SY5Y cells assessed as increase in HO1 protein level at 20 uM incubated for 24 hrs by Western blot analysis. The format is functional. In a few lines:
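SH-SY5Y human neuroblastoma cells (EMEM/Ham's F-12 with 10% heat-inactivated FBS, 37 °C, 5% CO2) treated 24 h at 10 or 20 μM, compound diluted from DMSO stock (final DMSO <0.1%). Whole-cell lysates in Tris/NaCl/EDTA/Triton buffer, SDS-PAGE and PVDF blot probed with anti-HO-1. Tubulin served as loading control, ECL detection, densitometry given as % of untreated control.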

Data set [11] has as its system H4. The data set is described as follows: Cytotoxicity against human H4 cells harboring swedish mutant form of APP assessed as reduction in cell viability up to 20 uM incubated for 24 hrs by MTT assay. Type of data set: cell-based. To be noted: h4, 24 h.

Calls of active or inactive are those of the source. The calls are words filed in the database; no cut-off is given here. Bounds are passed on as bounds.

Chain of Glutamate NMDA receptor; GRIN1/GRIN2A (Q12879 whole entry, other chains not shown, the tested form may be a part): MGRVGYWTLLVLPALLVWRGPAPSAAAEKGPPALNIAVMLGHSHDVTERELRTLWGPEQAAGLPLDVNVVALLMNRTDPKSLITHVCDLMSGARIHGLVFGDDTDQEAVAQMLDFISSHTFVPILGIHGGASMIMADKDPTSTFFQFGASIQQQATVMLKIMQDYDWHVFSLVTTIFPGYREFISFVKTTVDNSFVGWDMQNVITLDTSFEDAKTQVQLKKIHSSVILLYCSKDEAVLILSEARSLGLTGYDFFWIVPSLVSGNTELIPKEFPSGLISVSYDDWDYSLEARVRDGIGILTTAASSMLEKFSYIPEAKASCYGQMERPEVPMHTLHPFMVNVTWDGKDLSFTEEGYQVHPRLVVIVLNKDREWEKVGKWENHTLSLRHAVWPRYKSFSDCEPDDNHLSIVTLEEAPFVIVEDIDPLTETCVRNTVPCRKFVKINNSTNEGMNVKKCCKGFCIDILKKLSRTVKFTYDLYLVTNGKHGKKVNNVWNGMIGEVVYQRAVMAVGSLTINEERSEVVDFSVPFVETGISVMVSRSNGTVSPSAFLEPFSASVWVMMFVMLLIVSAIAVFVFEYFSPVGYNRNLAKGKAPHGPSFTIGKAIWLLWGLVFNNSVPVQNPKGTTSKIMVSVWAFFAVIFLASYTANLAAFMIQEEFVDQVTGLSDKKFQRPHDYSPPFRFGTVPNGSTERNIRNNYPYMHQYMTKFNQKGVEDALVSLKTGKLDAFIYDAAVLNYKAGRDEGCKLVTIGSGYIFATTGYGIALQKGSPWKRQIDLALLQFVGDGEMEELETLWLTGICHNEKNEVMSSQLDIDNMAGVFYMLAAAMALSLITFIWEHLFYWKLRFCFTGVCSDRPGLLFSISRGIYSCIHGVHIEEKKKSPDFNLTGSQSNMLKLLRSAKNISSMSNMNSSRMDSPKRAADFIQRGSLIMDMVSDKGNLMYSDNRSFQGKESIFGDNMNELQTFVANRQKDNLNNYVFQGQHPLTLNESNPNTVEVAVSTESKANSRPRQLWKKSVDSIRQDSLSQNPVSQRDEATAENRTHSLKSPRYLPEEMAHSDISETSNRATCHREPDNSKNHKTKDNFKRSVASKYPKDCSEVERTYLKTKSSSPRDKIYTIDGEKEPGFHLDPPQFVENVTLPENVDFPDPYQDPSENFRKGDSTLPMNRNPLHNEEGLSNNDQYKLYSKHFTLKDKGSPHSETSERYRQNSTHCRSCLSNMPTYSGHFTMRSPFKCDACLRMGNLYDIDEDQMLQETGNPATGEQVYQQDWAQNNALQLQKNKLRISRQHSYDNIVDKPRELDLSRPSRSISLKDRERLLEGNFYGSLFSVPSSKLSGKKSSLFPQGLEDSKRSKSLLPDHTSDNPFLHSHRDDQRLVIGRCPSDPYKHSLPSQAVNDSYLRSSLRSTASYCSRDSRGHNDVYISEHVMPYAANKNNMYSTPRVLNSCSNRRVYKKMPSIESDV

As a reminder, the IC50 is the midpoint of a concentration-inhibition curve. Lower therefore signals higher potency. As to `COc1cc(/C=C/C(=O)NCCNC(=O)C23CC4(C)CC(C)(CC(N)(C4)C2)C3)ccc1O`, the IC50 in data set [1] was > 100 µM.

As for `COc1cc(/C=C/C(=O)NCCCNC(=O)C23CC4(C)CC(C)(CC(N)(C4)C2)C3)ccc1O`, the IC50 in data set [1] is > 100 µM.

Consider `COc1cc(/C=C/C(=O)O)ccc1O` [FERULATE], for which the result in the data set on SH-SY5Y [2] and in the data set with SH-SY5Y [6] was inactive. In addition, the Activity entry in the data set with SH-SY5Y [3] and with SH-SY5Y [7] was “Non-Toxic” each time. The outcome in the data set with SH-SY5Y [4] and with SH-SY5Y [5] was Active. Also, the activation entry in the data set filed under Homo sapiens is “inactive”.

Consider `COc1cc(/C=C/C(=O)NCCCCCCNC23CC4CC(C)(CC(C)(C4)C2)C3)ccc1O`, for which the Activity entry is “Non-Toxic” in the data set with H4 [8]; 150% in the data set on SH-SY5Y [2]; “Dose-dependent effect” in the data set with SH-SY5Y [9]; “Non-Toxic” in the data set with SH-SY5Y [3]; “Non-Toxic” with H4 [11]. For the same compound, the result with SH-SY5Y [4], with SH-SY5Y [5] and in the data set with SH-SY5Y [6] was Active. In [1], this compound registered an IC50 of 6.9 µM. Further, in the data set listed under Homo sapiens, the activation result is “Active”. In the data set with SH-SY5Y [10], the “fold change (FC)” value was 2.

For the compound `COc1cc(/C=C/C(=O)NCCCCCNC23CC4CC(C)(CC(C)(C4)C2)C3)ccc1O`, the Activity entry in the data set with H4 [8], in the data set on SH-SY5Y [3] and with H4 [11] was “Non-Toxic” throughout. The result with SH-SY5Y [2] and in the data set with SH-SY5Y [6] was inactive. The outcome in the data set with SH-SY5Y [4] and in the data set on SH-SY5Y [5] was Active. In data set [1], this compound displayed an IC50 of 14.1 µM. Also, the activation result in the data set listed under Homo sapiens was “inactive”.

Regarding `COc1cc(/C=C/C(=O)NCCCCNC(=O)C23CC4(C)CC(C)(CC(N)(C4)C2)C3)ccc1O`, the IC50 in data set [1] was > 100 µM.

Turning to `COc1cc(/C=C/C(=O)NCCCCNC23CC4CC(C)(CC(C)(C4)C2)C3)ccc1O`, the Activity result in the data set with H4 [8], in the data set with SH-SY5Y [3], with SH-SY5Y [7] and in the data set with H4 [11] was “Non-Toxic” each time. In addition, the result in the data set on SH-SY5Y [2] and with SH-SY5Y [6] was inactive. Moreover, the outcome in the data set with SH-SY5Y [4] and in the data set on SH-SY5Y [5] was Active. Besides, the midpoint of inhibition in [1], the IC50, lay at 23.9 µM. Besides, the activation result in the data set listed under Homo sapiens was “inactive”.

For the compound `COc1cc(/C=C/C(=O)NCCCNC23CC4CC(C)(CC(C)(C4)C2)C3)ccc1O`, the IC50 in [1] is > 100 µM.
